Laboratory results as given in ChEMBL document CHEMBL1641374, “Synthesis of antiproliferative flavones from calycopterin, major flavonoid of Calycopteris floribunda Lamk” (Bioorg Med Chem, 2011).

What was measured:
KB [1] = assay: Cytotoxicity against human KB cells at 10^-6 M after 72 hrs by MTS assay; assay type: functional
Outline: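 KB cells in D-MEM with 10% FCS were seeded at 600 cells/well and dosed 24 h later with flavone at 10^-6 M in DMSO. Controls received DMSO at 1% final. After 72 h, MTS was added for 3 h at 37 °C and A490 read in triplicate. Growth inhibition (%) = (1 − OD treated/OD control)×100.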

HL-60 [2] = assay: Induction of apoptosis in human HL60 cells assessed as induction of caspase 3/7 activation at 100 uM relative to control; assay type: functional
Outline: (§1)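 HL60 cells (20,000/well) were treated 24 and 48 h with compounds in DMSO. Vehicle and doxorubicine served as controls. Fluorescence (ex 360/em 465 nm) was followed over 3 h.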

[3] = Inhibition of sheep brain tubulin polymerization at 2x10'-5 M after 5 mins; design: species or system Ovis aries
Outline: (§2)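 Sheep brain microtubule proteins were purified by two assembly/disassembly cycles (37 °C/0 °C) in 100 mM MES pH 6.6, 1 mM EGTA, 0.5 mM MgCl2. Polymerization rate was followed by turbidity at 350 nm, with deoxypodophyllotoxin as reference. Compounds were tested at ~2×10^-5 M for % inhibition, with IC50 determined for selected compounds.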

KB [4] = assay: Cytotoxicity against human KB cells after 72 hrs by MTS assay; assay type: functional, cell-based
KB [5] = assay: Induction of cell cycle arrest in human KB cells assessed as accumulation at G2/M phase at 20 nM after 48 hrs by propidium iodide staining-based flow cytometry (reference value: 13.8%); assay type: functional
KB [6] = assay: Induction of cell cycle arrest in human KB cells assessed as accumulation at G0/G1phase at 20 nM after 24 hrs by propidium iodide staining-based flow cytometry (reference value: 72.9%); assay type: functional
KB [7] = assay: Induction of cell cycle arrest in human KB cells assessed as accumulation at subG1 phase at 20 nM after 48 hrs by propidium iodide staining-based flow cytometry (reference value: 1.2%); assay type: functional
KB [8] = assay: Induction of cell cycle arrest in human KB cells assessed as accumulation at subG1 phase at 20 nM after 24 hrs by propidium iodide staining-based flow cytometry (reference value: 0.7%); assay type: functional
KB [9] = assay: Induction of cell cycle arrest in human KB cells assessed as accumulation at S phase at 20 nM after 24 hrs by propidium iodide staining-based flow cytometry (reference value: 6.9%); assay type: functional
KB [10] = assay: Induction of cell cycle arrest in human KB cells assessed as accumulation at S phase at 20 nM after 48 hrs by propidium iodide staining-based flow cytometry (reference value: 18.4%); assay type: functional
KB [11] = assay: Induction of cell cycle arrest in human KB cells assessed as accumulation at G0/G1phase at 20 nM after 48 hrs by propidium iodide staining-based flow cytometry (reference value: 66.6%); assay type: functional
KB [12] = assay: Induction of cell cycle arrest in human KB cells assessed as accumulation at G2/M phase at 20 nM after 24 hrs by propidium iodide staining-based flow cytometry (reference value: 19.6%); assay type: functional
KB [13] = assay: Induction of cell cycle arrest in human KB cells assessed as accumulation at G2/M phase at 50 nM after 48 hrs by propidium iodide staining-based flow cytometry (reference value: 13.8%); assay type: functional
A549 = assay: Cytotoxicity against human A549 cells after 72 hrs by MTS assay; assay type: functional, cell-based; settings: A549, 72 h
KB [14] = assay: Induction of cell cycle arrest in human KB cells assessed as accumulation at G0/G1phase at 50 nM after 48 hrs by propidium iodide staining-based flow cytometry (reference value: 66.6%); assay type: functional
HCT-116 = assay: Cytotoxicity against human HCT116 cells after 72 hrs by MTS assay; assay type: functional, cell-based; settings: HCT-116, 72 h
HL-60 [15] = assay: Induction of apoptosis in human HL60 cells assessed as viable cells at 50 nM after24 hrs by annexin-V-PE/7-AAD staining (reference value: 97.2%); assay type: functional; settings: read-out: Activity
HL-60 [16] = assay: Induction of apoptosis in human HL60 cells assessed as induction of caspase 3/7 activation at 100 nM relative to control; assay type: functional; outline: as §1
SF-268 = assay: Cytotoxicity against human SF268 cells after 72 hrs by MTS assay; assay type: functional, cell-based; settings: SF-268, 72 h
HL-60 [17] = assay: Induction of apoptosis in human HL60 cells assessed as viable cells at 50 nM after 48 hrs by annexin-V-PE/7-AAD staining (reference value: 97.4%); assay type: functional; settings: HL-60, 48 h, read-out: Activity
HT-29 = assay: Cytotoxicity against human HT-29 cells after 72 hrs by MTS assay; assay type: functional, cell-based; settings: HT-29, 72 h
HL-60 [18] = assay: Induction of apoptosis in human HL60 cells assessed as late apoptosis cells at 50 nM after24 hrs by annexin-V-PE/7-AAD staining (reference value: 0.2%); assay type: functional
OVCAR-8 = assay: Cytotoxicity against human OVCAR8 cells after 72 hrs by MTS assay; assay type: functional, cell-based; settings: OVCAR-8, 72 h
HL-60 [19] = assay: Induction of apoptosis in human HL60 cells assessed as early apoptosis cells at 50 nM after24 hrs by annexin-V-PE/7-AAD staining (reference value: 2.6%); assay type: functional
Ovis aries = species: Ovis aries; assay: Inhibition of sheep brain tubulin polymerization after 5 mins; outline: as §2
KB [20] = assay: Induction of cell cycle arrest in human KB cells assessed as accumulation at S phase at 50 nM after 24 hrs by propidium iodide staining-based flow cytometry (reference value: 6.9%); assay type: functional
HCT-15 = assay: Cytotoxicity against human HCT15 cells after 72 hrs by MTS assay; assay type: functional, cell-based; settings: HCT-15, 72 h
HL-60 [21] = assay: Induction of apoptosis in human HL60 cells assessed as late apoptosis cells at 50 nM after 48 hrs by annexin-V-PE/7-AAD staining (reference value: 0.1%); assay type: functional
KB [22] = assay: Induction of cell cycle arrest in human KB cells assessed as accumulation at S phase at 50 nM after 48 hrs by propidium iodide staining-based flow cytometry (reference value: 18.4%); assay type: functional
MIA PaCa-2 = assay: Cytotoxicity against human MIAPaCa2 cells after 72 hrs by MTS assay; assay type: functional, cell-based; settings: MIA PaCa-2, 72 h
PC-3 = assay: Cytotoxicity against human PC3 cells after 72 hrs by MTS assay; assay type: functional, cell-based; settings: PC-3, 72 h
K562 = assay: Cytotoxicity against human K562 cells after 72 hrs by MTS assay; assay type: functional, cell-based; settings: K562, 72 h
HepG2 = assay: Cytotoxicity against human HepG2 cells after 72 hrs by MTS assay; assay type: functional, cell-based; settings: HepG2, 72 h
KB [23] = assay: Induction of cell cycle arrest in human KB cells assessed as accumulation at subG1 phase at 50 nM after 48 hrs by propidium iodide staining-based flow cytometry (reference value: 1.2%); assay type: functional
KB [24] = assay: Induction of cell cycle arrest in human KB cells assessed as accumulation at G0/G1phase at 50 nM after 24 hrs by propidium iodide staining-based flow cytometry (reference value: 72.9%); assay type: functional
SK-OV-3 = assay: Cytotoxicity against human SKOV3 cells after 72 hrs by MTS assay; assay type: functional, cell-based; settings: SK-OV-3, 72 h
KB [25] = assay: Induction of cell cycle arrest in human KB cells assessed as accumulation at subG1 phase at 50 nM after 24 hrs by propidium iodide staining-based flow cytometry (reference value: 0.7%); assay type: functional
HL-60 [26] = assay: Cytotoxicity against human HL60 cells after 72 hrs by MTS assay; assay type: functional, cell-based; settings: HL-60, 72 h
[27] = Cytotoxicity against human HL60R cells after 72 hrs by MTS assay; assay type: functional, cell-based; settings: HL-60, 72 h
KB [28] = assay: Induction of cell cycle arrest in human KB cells assessed as accumulation at G2/M phase at 50 nM after 24 hrs by propidium iodide staining-based flow cytometry (reference value: 19.6%); assay type: functional
[29] = Cytotoxicity against human MCF7/R cells after 72 hrs by MTS assay; assay type: functional, cell-based; settings: MCF7R

## COc1ccc(-c2oc3c(OC)c(OC)c(OC)cc3c(=O)c2OC)cc1N
KB [1]
  Activity: 84%
HL-60 [2]
  fold change (FC): 3.1
[3]
  IC50: 12000 nM
KB [4]
  IC50: 78 nM

## COc1ccc(-c2oc3c(OC)c(OC)c(OC)c(O)c3c(=O)c2OC)cc1C=O
KB [1]
  Activity: <=13%

## COc1ccc(/C=C\c2cc(OC)c(OC)c(OC)c2)cc1O [COMBRETASTATIN A4]
KB [5]
  Activity: 0.8%
KB [6]
  Activity: 9.5%
KB [7]
  Activity: 43.5%
KB [8]
  Activity: 13.8%
KB [9]
  Activity: 26.7%
KB [10]
  Activity: 44%
KB [11]
  Activity: 27.4%
KB [12]
  Activity: 50.1%

## COc1ccc(-c2oc3c(OC)c(OC)c(OC)c(O)c3c(=O)c2OC)cc1CO
KB [1]
  Activity: <=13%

## COc1ccc(-c2oc3c(OC)c(OC)c(OC)c(O)c3c(=O)c2OC)cc1N(C)C
KB [1]
  Activity: 13%

## COc1ccc(-c2oc3c(OC)c(OC)c(OC)c(O)c3c(=O)c2OC)cc1O
KB [1]
  Activity: 96%
KB [13]
  Activity: 11.8%
A549
  IC50: 58 nM
KB [14]
  Activity: 27.4%
HCT-116
  IC50: 23 nM
HL-60 [15]
  viability at 0.05 µM: 72.4%
HL-60 [16]
  fold change (FC): 5.7
SF-268
  IC50: 186 nM
HL-60 [17]
  viability at 0.05 µM: 30.8%
[3]
  IC50: 8900 nM
HT-29
  IC50: 3140 nM
HL-60 [18]
  Activity: 0.8%
OVCAR-8
  IC50: 40 nM
HL-60 [19]
  Activity: 26.7%
Ovis aries
  inhibition: 3%
KB [20]
  Activity: 18.5%
HCT-15
  IC50: 14 nM
HL-60 [21]
  Activity: 7.2%
KB [22]
  Activity: 38.6%
MIA PaCa-2
  IC50: 12 nM
PC-3
  IC50: > 1000 nM
K562
  IC50: 7 nM
HepG2
  IC50: 174 nM
KB [23]
  Activity: 22.2%
KB [24]
  Activity: 21.3%
SK-OV-3
  IC50: 22 nM
KB [25]
  Activity: 14.9%
HL-60 [26]
  IC50: 36 nM
[27]
  IC50: 5 nM
KB [28]
  Activity: 45.3%
[29]
  IC50: 17 nM

## COc1ccc(-c2oc3c(OC)c(OC)c(OC)c(N)c3c(=O)c2OC)cc1N
KB [1]
  Activity: 78%
HL-60 [2]
  fold change (FC): 3.6
[3]
  IC50: 24000 nM
KB [4]
  IC50: 128 nM

## COc1ccc(-c2oc3c(OC)c(OC)c(OC)c(O)c3c(=O)c2OC)cc1I
KB [1]
  Activity: <=13%

## COc1c(OC)c(O)c2c(=O)c(OC)c(-c3ccc(O)c(C=O)c3)oc2c1OC
KB [1]
  Activity: <=13%

## COc1ccc(-c2oc3c(OC)c(OC)c(OC)c(O)c3c(=O)c2OC)cc1-c1cc(-c2oc3c(OC)c(OC)c(OC)c(O)c3c(=O)c2OC)ccc1OC
KB [1]
  Activity: <=13%

## COc1ccc(-c2oc3c(OC)c(O)c(OC)c(O)c3c(=O)c2OC)cc1N
[3]
  IC50: 85000 nM
KB [4]
  IC50: 6200 nM
